From ChEMBL document CHEMBL1157241, “Search for Hsp90 inhibitors with potential anticancer activity: isolation and SAR studies of radicicol and monocillin I from two plant-associated fungi of the Sonoran desert” (J Nat Prod, 2006)
pIC50: −log10 of the molar value. Active and inactive are the calls of the source. No cut-off for these calls is given here.

Assays:
[1] = Cytotoxicity against in mouse 3T3-Y9/B12 cells at 10 uM; type: cell-based
Procedure, shortened: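 Mouse 3T3-Y9/B12 heat-shock reporter cells were plated at 20 000 cells/well and left to attach overnight. Compound was added at 10.0 µM in triplicate wells and incubated overnight. Treated wells were then examined by microscope for toxicity, recording whether any living cells remained.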

Oryctolagus cuniculus = species: Oryctolagus cuniculus; test: Inhibition of Hsp90 in rabbit reticulocyte lysate assessed as inhibition of heat-denatured firefly luciferase renaturation at 10 uM relative to geldanamycin
Procedure, shortened: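 Rabbit reticulocyte lysate with an ATP-regenerating system (10 mM phosphocreatine, 1 mM ATP, 17.5 units creatine phosphokinase) was preincubated 20 min with compound in DMSO. Firefly luciferase (100 nM, pH 7.8 tricine buffer) was heat-denatured 8 min at 40 °C, then diluted 10-fold into the lysate and incubated at 28 °C. Luminescence was read in triplicate at 3 min and expressed as % of DMSO control.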

MCF7 [2] = test: Antiproliferative activity against human MCF7 cells at 1 uM by MTT assay; type: functional, cell-based
Mus musculus = species: Mus musculus; test: Induction of heat shock response in mouse 3T3-Y9/B12 cells at 5 uM by fluorescence technique relative to geldanamycin; type: functional, cell-based
Procedure, shortened: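 3T3-Y9/B12 reporter cells were plated at 20 000 cells/well and attached overnight. Triplicate wells received compound at 5.0 µM, GDA positive control at 5.0 µM, or DMSO vehicle (≤0.1%). After overnight incubation, wells were rinsed and read in PBS by fluorescence (ex 485, em 525 nm). Signal was expressed as percentage of DMSO control, mean ± SD of triplicates, with three independent experiments.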

MCF7 [3] = test: Antiproliferative activity against human MCF7 cells by MTT assay; type: functional, cell-based
Procedure, shortened: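 MCF-7 cells were seeded at 2000 cells/well and dosed the next day with serial dilutions in triplicate. GDA was the positive control and DMSO vehicle the negative control. After 3 days at 37 °C under 5% CO2, MTT was added for 3 h in the dark. Medium was replaced with DMSO and absorbance read at 570 nm, minus 650 nm background.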

Row | SMILES | Activity [1] | Activity (Oryctolagus cuniculus) | Activity (MCF7 [2]) | Activity (Mus musculus) | pIC50 (MCF7 [3])
1 | COc1cc2c(c(OC)c1)C(=O)O[C@H](C)C[C@H]1O[C@@H]1/C=C\C=C\C(=O)C2 [DIMETHYL MONOCILLIN I] | Toxic |  |  |  | 
2 | C[C@H]1CCCC(=O)CCC/C=C/c2cc(O)cc(O)c2C(=O)O1 [ZEARALENONE] | Toxic | Active | inactive |  | 
3 | C[C@H]1CCC[C@@H](O)CCCCCc2cc(O)cc(O)c2C(=O)O1 (stereo in doubt; 16) |  | Active | inactive |  | 
4 | C[C@@H]1C[C@H]2O[C@@H]2CCCCC(=O)Cc2cc(O)cc(O)c2C(=O)O1 [TETRAHYDROMONOCILLIN I] | Toxic | Active | inactive | Active | 
5 | COc1cc(OC)c2c(c1Cl)CC(=O)/C=C/C=C\[C@H]1O[C@@H]1C[C@@H](C)OC2=O [DIMETHYL RADICICOL] | Toxic |  | inactive | Active | 
6 | C[C@@H]1C[C@H](O)CCCCCC(=O)Cc2cc(O)cc(O)c2C(=O)O1 [HEXAHYDROMONOCILLIN I] | Toxic |  |  |  | 
7 | C[C@H]1CCCC(=O)CCCCCc2cc(O)cc(O)c2C(=O)O1 [ZEARALANONE] | Toxic |  |  |  | 
8 | C[C@H]1CCC[C@@H](O)CCCCCc2cc(O)cc(O)c2C(=O)O1 (stereo in doubt; 14) |  | Active | inactive |  | 
9 | C[C@H]1CCC[C@H](O)CCCCCc2cc(O)cc(O)c2C(=O)O1 [ZERANOL] | Toxic |  |  |  | 
10 | C[C@@H]1C[C@H]2O[C@@H]2/C=C\C=C\C(=O)Cc2c(Cl)c(O)cc(O)c2C(=O)O1 [RADICICOL] | Toxic | Active |  | Active | 7.52
11 | COc1cc(O)c2c(c1)CC(=O)/C=C/C=C\[C@H]1O[C@@H]1C[C@@H](C)OC2=O [MONOMETHYL MONOCILLIN I] | Toxic |  | inactive | Active | 
12 | C[C@@H]1C[C@H]2O[C@@H]2/C=C\C=C\C(=O)Cc2cc(O)cc(O)c2C(=O)O1 [MONOCILLIN I] | Toxic | Active |  | Active | 6.47
13 | C[C@@H]1C[C@H]2O[C@@H]2CCCCC(=O)Cc2c(Cl)c(O)cc(O)c2C(=O)O1 [TETRAHYDRORADICICOL] | Toxic | Active |  | Active | 6.72
14 | COc1cc(O)c2c(c1Cl)CC(=O)/C=C/C=C\[C@H]1O[C@@H]1C[C@@H](C)OC2=O [MONOMETHYL RADICICOL] | Toxic | Active |  | Active | 6.05
15 | C[C@@H]1C[C@H](O)CCCCCC(=O)Cc2c(Cl)c(O)cc(O)c2C(=O)O1 [HEXAHYDRORADICICOL] | Toxic |  |  |  | 
